Shown are actives, neighbours in structure and some others; about 1.9% of the full set was active somewhere.
M5 PAM – CHRM5 positive allosteric modulation; P08912; CHO-K1 hM5, Fluo-8 calcium, ACh EC20 PAM; 0% = ACh EC20, 100% = ACh EC100; activation, % at 3 µM; 0.3% of 360,000 active;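 active = activation above the run cutoff, the mean activation of all test compounds plus 3 SD, cut at about 18% in these data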
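Replicates: One well per compound, no replicates | System: Human M5 receptor in CHO-K1 cells | Benchmarks: Low control EC20 acetylcholine (0%), high control EC100 acetylcholine (100%) | Probe or stimulus: Acetylcholine, EC20 level | Times: Fluo-8 loading 80 min at 37 °C plus 30 min room temperature | Signal: Intracellular calcium via Fluo-8 fluorescence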
CHRM5 antagonist – antagonists of human muscarinic M5 receptor (CHRM5). P08912. CHO-hM5 cells, Fluo-8 calcium fluorescence, ACh EC80. inhibition, % at 3 µM. 0.59% of 360,000 active. AID 624040;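 active = inhibition above a per-plate cutoff, the mean of that plate's test compounds plus 3 SD, cut at about 27% in these data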
M4 ag – agonists of human muscarinic M4 receptor (CHRM4); 0.14% of 360,000 active; CHO-K1 hM4/Gqi5, Fluo-8 calcium fluorescence; vehicle 0%, full acetylcholine response 100%; P08173; activation, % at 3 µM;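 active = activation above the run mean over all test wells plus 3 SD, cut at about 32% in these data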;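 note: peak over basal fluorescence ratio per well then scaled between controls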
Target sequence (P08173 whole entry, looked up): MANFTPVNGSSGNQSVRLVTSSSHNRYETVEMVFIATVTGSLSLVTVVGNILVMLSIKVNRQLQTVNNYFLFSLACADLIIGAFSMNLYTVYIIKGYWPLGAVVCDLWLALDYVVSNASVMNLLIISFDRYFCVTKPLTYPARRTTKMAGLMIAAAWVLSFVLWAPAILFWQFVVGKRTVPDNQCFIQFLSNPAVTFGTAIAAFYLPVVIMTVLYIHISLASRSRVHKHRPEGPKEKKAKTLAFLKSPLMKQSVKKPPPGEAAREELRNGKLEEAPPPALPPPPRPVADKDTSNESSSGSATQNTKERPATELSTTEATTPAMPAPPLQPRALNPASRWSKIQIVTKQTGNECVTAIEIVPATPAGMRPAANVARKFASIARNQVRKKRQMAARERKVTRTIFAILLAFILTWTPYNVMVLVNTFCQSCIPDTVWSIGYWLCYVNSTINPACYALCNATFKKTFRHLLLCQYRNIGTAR
CHRM4 PAM – CHRM4 positive allosteric modulation; P08173; CHO-K1 hM4/Gqi5, Fluo-8 calcium fluorescence, ACh EC20; 0% = ACh EC20, 100% = maximal ACh; activation, % at 3 µM; 0.4% of 360,000 active; AID 624126;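 active = activation above its plate's cutoff, the mean activation of sample wells plus 3 SD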
M4 antag – antagonists of human muscarinic M4 receptor (CHRM4); P08173; CHO-hM4 cells, ACh EC80, Fluo-8 calcium fluorescence; inhibition, % at 3 µM; 0.73% of 360,000 active; AID 624125;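 active = inhibition above its plate's cutoff, the mean inhibition of sample wells plus 3 SD, cut at about 27% in these data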
CHRM5 agonist – agonists of human muscarinic M5 receptor (CHRM5); P08912; CHO-K1 hM5 cells, Fluo-8 calcium fluorescence; 0% DMSO wells, 100% maximal acetylcholine response; activation, % at 3 µM; 0.19% of 360,000 active;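 active = activation above the run's mean over test compounds plus 3 SD, cut at about 23% in these data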;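 note: signal is peak over basal fluorescence ratio across the kinetic read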
Of the large screens only hits and unclear results are named; the others gave an inactive call.

Cc1ncc(CN2CCCC(C(=O)c3ccc(C(C)(C)C)cc3)C2)s1 (stereo not given)	CHRM5 antagonist 29.0
COc1ccc(CCNC(=O)c2c(N)n(CCN3CCOCC3)c3nc4ccccc4nc23)cc1OC	CHRM5 antagonist 34.5
CC1CCCN(c2ccc(C(=O)N3CCC4(CC3)OCCO4)cc2[N+](=O)[O-])C1 (stereo not given)	none
CCOC(=O)C1CCCN(c2ccc([N+](=O)[O-])c3nonc23)C1 (stereo not given)	CHRM5 antagonist 52.3, M4 ag 314.2, M4 antag 52.6, CHRM5 agonist 184.7
C=CCn1c(=O)c(C=Nc2c(OC)cccc2[N+](=O)[O-])c(O)n(CCCC)c1=O	none
CC(=O)Nc1ccc(C(c2c(O)c3ccccc3oc2=O)c2c(C)n(C)n(-c3ccccc3)c2=O)cc1 (stereo not given)	none
C[N+]1(CC(COCc2ccccc2)OC(=O)Cc2ccccc2)CCOCC1 (stereo not given)	none
COc1cccc(C2CCN(CC(=O)Nc3cc(Cl)ccc3OC)CC2O)c1 (stereo not given)	none
FC(F)(F)c1ccc(CNCCc2ccc3c(c2)OCO3)cc1	none
Cc1ccc(S(=O)(=O)NCCC(=O)Nc2ccc(Cl)cc2C(=O)c2ccccc2)cc1	none
Cc1ccc(S(=O)(=O)N[C@@H](CCCCN)C(=O)CCl)cc1	CHRM5 agonist 39.3
O=C1NC(=O)N(c2ccccc2F)C(=O)/C1=C/c1ccc(Sc2nc3ccccc3[nH]2)o1	M4 ag 41.3
CN1C[C@H](CO)C=C2c3cccc4[nH]cc(c34)C[C@H]21	none
Nc1cc(Cl)c2nonc2c1[N+](=O)[O-]	none
CC1=C[C@@H]2c3cccc4[nH]cc(c34)C[C@H]2N(C)C1	M4 antag 56.9
O=C1NC(=O)N(c2ccccc2)C(=O)/C1=C/c1ccc(Sc2ccccc2)o1	none
O=C1NC(=O)N(c2cccc(Cl)c2)C(=O)/C1=C\c1ccc(Sc2nc3ccccc3[nH]2)o1	CHRM5 agonist 35.7

Screens as filed in PubChem.
